B1: Osa-1-4 twister ribozyme (parent)
chain: CCGCCUAACACUGCCAAUGCCGGUCCCAAGCCCGGAUAAAAGUGGAGGGGGCGG

Variants of: B1
Experiment: self-cleavage, relative activity (ratio to wild type); higher = more cleavage; co-transcriptional
In short: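 A DNA template was synthesised for a 54-nucleotide twister ribozyme from Oryza sativa, with 97 % wild-type base and 1 % of each other base at each of the 48 positions downstream of the cleavage site. The ribozyme cleaved itself co-transcriptionally during 2 h of in vitro transcription at 37 °C. Reverse transcription with a template-switching oligonucleotide, PCR amplification and deep sequencing followed, and cleavage status came from reads with or without upstream sequence. Relative activity is the fraction cleaved normalised to wild type.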

Point of comparison: CCGCCUAACACUGCCAAUGCCGCUCCCAAGCCCGCAUAAAAGUGGAGGGGGCGG [G23C G35C], self-cleavage 0.06. Against it:
- CCGCCUAACACUGCCAAUGCCGCUCCCAAGCCCGGAUAAAAAUGGAGGGGGCGG [G23C G42A] — lower, 0.05
- CCGCCUAACACUGCCAAUGCCGCUCCCAAGCCCGGAUAAAAUUGGAGGGGGCGG [G23C G42U] — lower, 0.02
- CCGCCUAACACUGCCAAUGCCGCUCCCAAGCCCGGAUAAAACUGGAGGGGGCGG [G23C G42C] — lower, 0.05
- CCGCCUAACACUGCCAAUGCCGCUCCCAAGCCCGAAUAAAAGUGGAGGGGGCGG [G23C G35A] — lower, 0.04
- CCGCCUAACACUGCCAAUGCCGCUCCCAAGCCCGUAUAAAAGUGGAGGGGGCGG [G23C G35U] — lower, 0.04
- CCGCCUAACACUGCCAAUGCCGCUCCCAAGCCCGGAUAAAAGUUGAGGGGGCGG [G23C G44U] — lower, 0.04
- CCGCCUAACACUGCCAAUGCCGCUCCCAAGCCCGGAUAAAAGUCGAGGGGGCGG [G23C G44C] — lower, 0.04
- CCGCCUAACACUGCCAAUGCCGCUCCCAAGCCCGGAUAAAAGUAGAGGGGGCGG [G23C G44A] — lower, 0.04
- CCGCCUAACACUGCCAAUGCCUGGCCCAAGCCCGGAUAAAAGUGGAGGGGGCGG [G22U U24G] — higher, 0.07
- CCGCCUAACACUGCCAAUGCCUGACCCAAGCCCGGAUAAAAGUGGAGGGGGCGG [G22U U24A] — higher, 0.13
- CCGCCUAACACUGCCAAUGCCUGCCCCAAGCCCGGAUAAAAGUGGAGGGGGCGG [G22U U24C] — the same, 0.06
- CCGCCUAACACUGCCAAUGCCUGUCCCAAGCCCGGAUAAAAGCGGAGGGGGCGG [G22U U43C] — higher, 0.1
- CCGCCUAACACUGCCAAUGCCUGUCCCAAGCCCGGAUAAAAGGGGAGGGGGCGG [G22U U43G] — higher, 0.08
- CCGCCUAACACUGCCAAUGCCUGUCCCAAGCCCGGAUAAAAGAGGAGGGGGCGG [G22U U43A] — higher, 0.12
- CCGCCUAACACUGCCAAUGCCGAGCCCAAGCCCGGAUAAAAGUGGAGGGGGCGG [G23A U24G] — lower, 0.02
- CCGCCUAACACUGCCAAUGCCGAACCCAAGCCCGGAUAAAAGUGGAGGGGGCGG [G23A U24A] — higher, 0.09
- CCGCCUAACACUGCCAAUGCCGACCCCAAGCCCGGAUAAAAGUGGAGGGGGCGG [G23A U24C] — lower, 0.05
- CCGCCUAACACUGCCAAUGCCGAUCCCAAGCCCGGAUAAAAGUGCAGGGGGCGG [G23A G45C] — lower, 0.05
- CCGCCUAACACUGCCAAUGCCGAUCCCAAGCCCGGAUAAAAGUGAAGGGGGCGG [G23A G45A] — lower, 0.05
- CCGCCUAACACUGCCAAUGCCGAUCCCAAGCCCGGAUAAAAGUGUAGGGGGCGG [G23A G45U] — the same, 0.06
- CCGCCUAACACUGCCAAUGCCGAUCCCAAGCCCCGAUAAAAGUGGAGGGGGCGG [G23A G34C] — higher, 0.07
- CCGCCUAACACUGCCAAUGCCGAUCCCAAGCCCAGAUAAAAGUGGAGGGGGCGG [G23A G34A] — higher, 0.11
- CCGCCUAACACUGCCAAUGCCGAUCCCAAGCCCUGAUAAAAGUGGAGGGGGCGG [G23A G34U] — higher, 0.07
- CCGCCUAACACUGCCAAUGCCGCUCCCAAGCCCGGAUAAAAGUGAAGGGGGCGG [G23C G45A] — lower, 0.04
- CCGCCUAACACUGCCAAUGCCGAUCCCAAGCCCGGAUAAAAGUGGAGGCGGCGG [G23A G49C] — lower, 0.05
- CCGCCUAACACUGCCAAUGCCGAUCCCAAGCCCGGAUAAAAGUGGAGGAGGCGG [G23A G49A] — the same, 0.06
- CCGCCUAACACUGCCAAUGCCGAUCCCAAGCCCGGAUAAAAGUGGAGGUGGCGG [G23A G49U] — the same, 0.06
- CCGCCUAACACUGCCAAUGCCGAUCCCAAGCCCGGAUAAAAGAGGAGGGGGCGG [G23A U43A] — higher, 0.1
- CCGCCUAACACUGCCAAUGCCGAUCCCAAGCCCGGAUAAAAGCGGAGGGGGCGG [G23A U43C] — higher, 0.09
- CCGCCUAACACUGCCAAUGCCGAUCCCAAGCCCGGAUAAAAGGGGAGGGGGCGG [G23A U43G] — higher, 0.09
- CCGCCUAACACUGCCAAUGCCGAUCCCAAGCCCGGAUAAAAGUGGAGGGGGCCG [G23A G53C] — the same, 0.06
- CCGCCUAACACUGCCAAUGCCGAUCCCAAGCCCGGAUAAAAGUGGAGGGGGCAG [G23A G53A] — higher, 0.15
- CCGCCUAACACUGCCAAUGCCGAUCCCAAGCCCGGAUAAAAGUGGAGGGGGCUG [G23A G53U] — higher, 0.11
- CCGCCUAACACUGCCAAUGCCGCUCCCAAGCCCGGAUAAAAGUGGAGGGGGCGG [G23C] — lower, 0.05
- CCGCCUAACACUGCCAAUGCCGAUCCCAAGCCCGGAUAAAAGUGGAGGGGGCGG [G23A] — higher, 0.8
- CCGCCUAACACUGCCAAUGCCGAUCCCAAACCCGGAUAAAAGUGGAGGGGGCGG [G23A G30A] — lower, 0.04
- CCGCCUAACACUGCCAAUGCCGAUCCCAACCCCGGAUAAAAGUGGAGGGGGCGG [G23A G30C] — lower, 0.04
- CCGCCUAACACUGCCAAUGCCGAUCCCAAUCCCGGAUAAAAGUGGAGGGGGCGG [G23A G30U] — lower, 0.04
- CCGCCUAACACUGCCAAAGCCUGUCCCAAGCCCGGAUAAAAGUGGAGGGGGCGG [G22U U18A] — higher, 0.84
- CCGCCUAACACUGCCAACGCCUGUCCCAAGCCCGGAUAAAAGUGGAGGGGGCGG [G22U U18C] — higher, 0.68
- CCGCCUAACACUGCCAAGGCCUGUCCCAAGCCCGGAUAAAAGUGGAGGGGGCGG [G22U U18G] — higher, 0.82
- CCGCCUAACACUGCCAAUGCCGCUCCCAAUCCCGGAUAAAAGUGGAGGGGGCGG [G23C G30U] — lower, 0.02
- CCGCCUAACACUGCCAAUGCCGCUCCCAACCCCGGAUAAAAGUGGAGGGGGCGG [G23C G30C] — lower, 0.02
- CCGCCUAACACUGCCAAUGCCGCUCCCAAACCCGGAUAAAAGUGGAGGGGGCGG [G23C G30A] — lower, 0.02
- CCGCCUAACACUGCCAAUGCCUGUCCCAAGCCCGGAUAAAAGUGGAGGGGGCCG [G22U G53C] — lower, 0.05
- CCGCCUAACACUGCCAAUGCCUGUCCCAAGCCCGGAUAAAAGUGGAGGGGGCAG [G22U G53A] — higher, 0.1
- CCGCCUAACACUGCCAAUGCCUGUCCCAAGCCCGGAUAAAAGUGGAGGGGGCUG [G22U G53U] — higher, 0.12

Source: the RNAGym collection of RNA variant scans (doi:10.1002/anie.201605470)
